The values below come from ChEMBL document CHEMBL1126147 (J Med Chem, 1992).

SMILES strings stand for the structures. Active and inactive are the calls of the source. The rule behind the calls is not given here.

Experiment [1] concerns the target T1, Aldo-keto reductase family 1 member B1 (Homo sapiens, UniProt P15121). Nature of the experiment: In vitro inhibitory activity against aldose reductase isolated from human placenta.
The subject of experiment [2] is Rattus norvegicus. Nature of the experiment: In vivo inhibition of sorbitol accumulation in the sciatic nerve in streptozotocin induced diabetic rat model at a concentration of 25 mg/kg. In kind it is functional. A digest of the protocol: (§1)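 Rats (n = 4) were made diabetic with a single iv dose of streptozotocin (86 mg/kg). Compound was given by oral gavage at 4, 7 and 24 h. Animals were killed at 27 h and sciatic nerve sorbitol measured. Percent inhibition is relative to untreated diabetic rats (n = 4), with significance by Student's t test (p < 0.05).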

Experiment [3] has as its system Rattus norvegicus. Nature of the experiment: In vivo inhibition of sorbitol accumulation in the sciatic nerve in streptozotocin induced diabetic rat model at a concentration of 10 mg/kg; NS=not significant. Details: dose 10 mg/kg. In kind it is functional, organism-based. The method, boiled down:
as §1

Experiment [4] relates to Rattus norvegicus. Nature of the experiment: In vivo inhibition of sorbitol accumulation in the sciatic nerve in streptozotocin induced diabetic rat model at a concentration of 10 mg/kg. In kind it is functional. A digest of the protocol: as §1
Experiment [5] deals with Rattus norvegicus. In words: In vivo inhibition of sorbitol accumulation in the sciatic nerve in streptozotocin induced diabetic rat model at a concentration of 25 mg/kg; NS=not significant. Details: dose 25 mg/kg. It counts as functional, organism-based. The method, boiled down: as §1
The target of experiment [6] is T1, Aldo-keto reductase family 1 member B1. Nature of the experiment: In vitro inhibitory activity against aldose reductase isolated from human placenta at 10e-5 M. The method, boiled down:
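Aldose reductase purified from human placenta; DL-glyceraldehyde as substrate with NADPH as cofactor; enzyme inhibition measured in vitro.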

Experiment [7] relates to Rattus norvegicus. In words: In vivo inhibition of sorbitol accumulation in the sciatic nerve in streptozotocin induced diabetic rat model at a concentration of 100 mg/kg. It counts as functional. The method, boiled down: as §1

`O=C(O)Cc1nn(Cc2nc(-c3ccc(F)cc3F)no2)c(=O)c2ccccc12`: the IC50 (as a rule, the midpoint of a concentration-inhibition curve) in experiment [1] worked out at 630 nM. Also, in experiment [2], testing at 25 mg/kg gave an inhibition in vivo of 46%. On to `O=C(O)Cc1nn(Cc2ncc(-c3ccccc3)o2)c(=O)c2ccccc12`, for which, in experiment [1], the IC50 stood at 660 nM. That is a sub-micromolar value.

`O=C(O)Cc1nn(Cc2cn3ccc(Cl)cc3n2)c(=O)c2ccccc12` yielded an IC50 in experiment [1] of 37 nM. Molecule `O=C(O)Cc1nn(C/C(S)=N/c2cccc(C(F)(F)F)c2)c(=O)c2ccccc12` registered an IC50 in experiment [1] of 52 nM. For the molecule `O=C(O)Cc1nn(Cc2ccc3ccccc3n2)c(=O)c2ccccc12`, the IC50 in experiment [1] worked out at 59000 nM. In the case of `O=C(O)Cc1nn(CC(=O)Nc2cc(C(F)(F)F)ccc2O)c(=O)c2ccccc12`, 200 nM corresponded to half-maximal inhibition in experiment [1] (IC50). In experiment [1], `O=C(O)Cc1nn(Cc2nc(-c3ccccc3)c(-c3ccccc3)o2)c(=O)c2ccccc12` gave an IC50 of 4500 nM. Take `O=C(O)Cc1nn(Cc2cc3cc(Cl)ccc3o2)c(=O)c2ccccc12`: in experiment [1], the IC50 turned out to be 150 nM. In experiment [1], `O=C(O)Cc1nn(CC(=O)Nc2cccc(C(F)(F)F)c2)c(=O)c2ccccc12` had an IC50 of 19 nM. In the case of `O=C(O)Cc1nn(Cc2cc3ccccc3[nH]2)c(=O)c2ccccc12`, the IC50 in experiment [1] came out at 870 nM.

Take `O=C(O)Cc1nn(Cc2nc(-c3ccccn3)no2)c(=O)c2ccccc12`: in experiment [1], the IC50 was determined as 156 nM. Also, in experiment [3], the inhibition (commonly how much of the control response was suppressed) is “inactive”. Take `O=C(O)Cc1nn(Cc2nc(-c3ccc(Br)cc3)no2)c(=O)c2ccccc12`: in experiment [1], inhibition was half-maximal at 4600 nM (IC50).

`O=C(O)Cc1nn(CC(=O)Nc2ccc(C(F)(F)F)cc2)c(=O)c2ccccc12`: in experiment [1], the IC50 is 2100 nM. Compared with the last molecule, the IC50 is about 2.2-fold lower. Regarding `O=C(O)Cc1nn(Cc2nc(-c3ccccc3)co2)c(=O)c2ccccc12`, the IC50 in experiment [1] was found to be 3200 nM. This IC50 is about 1.5-fold higher than that of the molecule before. With `O=C(O)Cc1nn(Cc2cc3c(Cl)cccc3s2)c(=O)c2ccccc12`, the IC50 in experiment [1] is 110 nM. Compared with the last molecule, the IC50 is about 29-fold lower. Molecule `O=C(O)Cc1nn(CC(=O)Nc2ccccc2)c(=O)c2ccccc12` had an IC50 in experiment [1] of 4900 nM. This IC50 is about 45-fold higher than that of the molecule before. For `O=C(O)Cc1nn(Cc2nc3cc(C(F)(F)F)ccc3s2)c(=O)c2ccccc12` [ZOPOLRESTAT], the inhibition in vivo (in general, the share of the control response that was lost under treatment) at 10 mg/kg in experiment [4] was 80%.

Take `O=C(O)Cc1nn(Cc2nc(-c3ccccc3Br)no2)c(=O)c2ccccc12`: the IC50 in experiment [1] was 6.5 nM. At 10 mg/kg the inhibition in vivo in experiment [4] was 27%. Molecule `O=C(O)Cc1nn(Cc2nc3ccc(Br)cc3o2)c(=O)c2ccccc12` registered an IC50 in experiment [1] of 540 nM. Molecule `O=C(O)Cc1nn(Cc2nc3cc(Cl)ccc3o2)c(=O)c2ccccc12` came in with an IC50 in experiment [1] of 78 nM. For the same molecule, in experiment [4], the inhibition in vivo at 10 mg/kg was found to be 72%. For `O=C(O)Cc1nn(Cc2nc(-c3ccccc3)ns2)c(=O)c2ccccc12`, the IC50 in experiment [1] amounted to 2200 nM. With `Cc1ccccc1-c1noc(Cn2nc(CC(=O)O)c3ccccc3c2=O)n1`, in experiment [1], the IC50 turned out to be 64 nM. In addition, the inhibition entry in experiment [3] was “inactive”. In experiment [1], `Cn1c(Cn2nc(CC(=O)O)c3ccccc3c2=O)nc2ccccc21` returned an IC50 of 4200 nM. As to `COc1ccccc1-c1noc(Cn2nc(CC(=O)O)c3ccccc3c2=O)n1`, inhibition in experiment [1] was half-maximal at 470 nM (IC50). Besides, the inhibition result in experiment [5] was “inactive”. With `O=C(O)Cc1nn(Cc2nc(-c3cccc(F)c3F)no2)c(=O)c2ccccc12`, half-maximal inhibition in experiment [1] (IC50) required 19 nM. Besides, 25 mg/kg produced 89% inhibition in vivo in experiment [2]. The molecule `COc1cc(NC(=O)Cn2nc(CC(=O)O)c3ccccc3c2=O)cc(OC)c1OC` showed an inhibition in experiment [6] of 20%. With `O=C(O)Cc1nn(CC(=O)Nc2ccccc2C(F)(F)F)c(=O)c2ccccc12`, the midpoint of inhibition in experiment [1], the IC50, lay at 5900 nM. That is a single-digit micromolar value. Regarding `O=C(O)Cc1nn(Cc2csnc2-c2ccccc2)c(=O)c2ccccc12`, in experiment [1], the midpoint of inhibition, the IC50, lay at 10000 nM.

Turning to `O=C(O)Cc1nn(Cc2nc3cc(F)cc(F)c3o2)c(=O)c2ccccc12`, 3.2 nM corresponded to half-maximal inhibition in experiment [1] (IC50). In experiment [4], at 10 mg/kg the inhibition in vivo was 78%.

As for `O=C(O)Cc1nn(CC(=O)Nc2ccccc2Cl)c(=O)c2ccccc12`, it took 430 nM to reach half-maximal inhibition in experiment [1] (IC50).

Consider `O=C(O)Cc1nn(Cc2nc(-c3ccccc3C(F)(F)F)no2)c(=O)c2ccccc12`, for which the IC50 in experiment [1] was found to be 220 nM. The inhibition in vivo at 25 mg/kg in experiment [2] was 60%.

`O=C(O)Cc1nn(CC(=O)Nc2ccc(Cl)cc2)c(=O)c2ccccc12`: inhibition in experiment [1] was half-maximal at 440 nM (IC50). In the case of `O=C(O)Cc1nn(Cc2cc3cc([N+](=O)[O-])ccc3s2)c(=O)c2ccccc12`, the half-inhibitory concentration (IC50) in experiment [1] was 2200 nM. Also, the inhibition entry in experiment [3] is “inactive”.

Molecule `O=C(O)Cc1nn(Cc2nc(-c3c(F)cccc3Cl)no2)c(=O)c2ccccc12` had an IC50 in experiment [1] of 240 nM.

In the case of `O=C(O)Cc1nn(Cc2nc3cc(Cl)cc(Cl)c3o2)c(=O)c2ccccc12`, in experiment [1], the IC50 stood at 32 nM. Further, the inhibition in vivo at 10 mg/kg in experiment [4] turned out to be 63%. `O=C(O)Cc1nn(Cc2cc3cc(Br)ccc3s2)c(=O)c2ccccc12` came in with an IC50 in experiment [1] of 1000 nM. In experiment [1], `O=C(O)Cc1nn(Cc2cc3cc(Cl)ccc3s2)c(=O)c2ccccc12` had an IC50 of 250 nM. This IC50 is about 4-fold lower than that of the molecule before. With `O=C(O)Cc1nn(Cc2cc3cccnc3s2)c(=O)c2ccccc12`, the IC50 in experiment [1] turned out to be 420 nM. The inhibition entry in experiment [5] is “inactive”. `O=C(O)Cc1nn(CC(=S)Nc2cc(C(F)(F)F)ccc2Br)c(=O)c2ccccc12`: it took 200 nM to reach half-maximal inhibition in experiment [1] (IC50). Consider `O=C(O)Cc1nn(Cc2nc(-c3ccccc3Cl)no2)c(=O)c2ccccc12`, for which the IC50 in experiment [1] is 23 nM. For the same molecule, the inhibition entry in experiment [3] was “inactive”. This molecule also showed an inhibition in vivo at 25 mg/kg in experiment [2] of 75%.

For `O=C(O)Cc1nn(Cc2csc(-c3ccccc3)n2)c(=O)c2ccccc12`, half-maximal inhibition in experiment [1] (IC50) was put at 8200 nM.

`O=C(O)Cc1nn(Cc2csc(-c3ccccc3F)n2)c(=O)c2ccccc12` came in with an IC50 in experiment [1] of 460 nM.

Turning to `O=C(O)Cc1nn(Cc2cc3cc(F)ccc3s2)c(=O)c2ccccc12`, in experiment [1], the IC50 turned out to be 150 nM. This molecule returned an inhibition in vivo at 25 mg/kg in experiment [2] of 49%. Turning to `O=C(O)Cc1nn(Cc2nc3cc(C(F)(F)F)ccc3o2)c(=O)c2ccccc12`, the IC50 in experiment [1] was found to be 31 nM. Further, 10 mg/kg produced 32% inhibition in vivo in experiment [4]. Regarding `O=C(O)Cc1nn(C/C(S)=N/c2cccc(Cl)c2)c(=O)c2ccccc12`, inhibition in experiment [1] was half-maximal at 50 nM (IC50). Regarding `O=C(O)Cc1nn(CC(=O)Nc2cc(C(F)(F)F)cc(C(F)(F)F)c2)c(=O)c2ccccc12`, the IC50 in experiment [1] worked out at 1100 nM. Same read-out and setting: in the case of `O=C(O)Cc1nn(Cc2nc3ccccc3o2)c(=O)c2ccccc12` it was 89 nM.

Molecule `O=C(O)Cc1nn(Cc2cc(-c3ccccc3)ns2)c(=O)c2ccccc12` came in with a 50% inhibitory concentration (IC50) in experiment [1] of 670 nM. This IC50 is about 7.5-fold higher than that of the molecule before. As for `O=C(O)Cc1nn(Cc2nc3cc4ccccc4cc3o2)c(=O)c2ccccc12`, the IC50 in experiment [1] was determined as 3000 nM. Still for that read-out and setting: in the case of `O=C(O)Cc1nn(Cc2nnc(-c3ccccc3)o2)c(=O)c2ccccc12` it was 3100 nM.

`O=C(O)Cc1nn(Cc2nc3cc(Br)ccc3o2)c(=O)c2ccccc12` yielded an IC50 in experiment [1] of 27 nM. For the same molecule, in experiment [4], the inhibition in vivo at 10 mg/kg turned out to be 67%. Molecule `O=C(O)Cc1nn(CC(=O)Nc2cc(C(F)(F)F)ccc2Br)c(=O)c2ccccc12` registered an IC50 in experiment [1] of 28 nM. Same read-out and setting: to `O=C(O)Cc1nn(CC(=O)Nc2cccc(F)c2)c(=O)c2ccccc12` belongs 22 nM; to `O=C(O)Cc1nn(CC(=O)Nc2cc(F)cc(F)c2O)c(=O)c2ccccc12`, 170 nM.

As to `O=C(O)Cc1nn(Cc2nc(-c3ccccc3F)no2)c(=O)c2ccccc12`, the IC50 in experiment [1] is under 10 nM. This molecule also returned an inhibition in vivo at 25 mg/kg in experiment [2] of 69%.

Molecule `O=C(O)Cc1nn(Cc2noc(-c3ccccc3C(F)(F)F)n2)c(=O)c2ccccc12` showed an IC50 in experiment [1] of 470 nM. With `O=C(O)Cc1nn(Cc2nc(-c3ccccc3Cl)ns2)c(=O)c2ccccc12`, in experiment [1], the IC50 turned out to be 1100 nM. This IC50 is about 2.3-fold higher than that of the molecule before.

In turn, `O=C(O)Cc1nn(CC(=O)Nc2cc(C(F)(F)F)cc(C(F)(F)F)c2Br)c(=O)c2ccccc12` displayed an IC50 in experiment [1] of 2200 nM. In experiment [1], `O=C(O)Cc1nn(Cc2nc3cc(-c4ccccc4)ccc3o2)c(=O)c2ccccc12` gave an IC50 of 6100 nM. `O=C(O)Cc1nn(Cc2noc(-c3ccccc3Cl)n2)c(=O)c2ccccc12` had an IC50 in experiment [1] of 28 nM.

Regarding `O=C(O)Cc1nn(Cc2nc(-c3ccccc3)no2)c(=O)c2ccccc12`, half-maximal inhibition in experiment [1] (IC50) was put at 160 nM.

`O=C(O)Cc1nn(CC(=O)Nc2cccc(Cl)c2)c(=O)c2ccccc12`: the half-maximal inhibitory concentration (IC50) in experiment [1] is 13 nM.

Molecule `O=C(O)Cc1nn(Cc2cc3ccccc3s2)c(=O)c2ccccc12` displayed an IC50 in experiment [1] of 120 nM. Further, the inhibition in vivo at 100 mg/kg in experiment [7] amounted to 77%. In experiment [1], `O=C(O)Cc1nn(Cc2nc(-c3ccccc3)cs2)c(=O)c2ccccc12` showed an IC50 of 34 nM. This lies in the double-digit nanomolar range. Same read-out and setting: to `O=C(O)Cc1nn(Cc2snc3ccccc23)c(=O)c2ccccc12` belongs 720 nM.
